IMP-1 inh = IMP-1 metallo-beta-lactamase inhibitors, primary screen, biochemical, epi-absorbance readout, Pseudomonas aeruginosa enzyme | purified IMP-1, nitrocefin hydrolysis, epi-absorbance fluorescence | metallo-beta-lactamase IMP-1 (Pseudomonas aeruginosa) | 290,000 compounds, 0.45% hits | AID 1556, 2009 | inhibition, % at 5.6 µM;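 active = inhibition above the mean plus 3 SD of all compounds in the same screening run, cut at about 4.5% in these data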
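System: purified IMP-1 / Input: IMP-1 dispensed at 0.2 nM / Medium: 50 mM HEPES pH 7.1, 50 µM ZnSO4, 0.05% Brij 35 / Timing: 15 min enzyme–compound preincubation, then 25 min nitrocefin reaction, 25 °C / Technique: plate fluorescence quenching by hydrolysis product, ex 480/em 530 nm / Repeats: singlicate testing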
pPAFAH inh = pPAFAH enzyme inhibitors, primary screen, biochemical, fluorescence polarization, human. Platelet-activating factor acetylhydrolase (Homo sapiens), Q13093. recombinant pPAFAH, FP-rhodamine probe fluorescence polarization. inhibition, % at 3.39 µM. 330,000 compounds, 1.5% hits. AID 463082, 2010;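 active = inhibition above the mean inhibition across the screen plus 3 SD, cut at about 25% in these data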;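 also: inhibitors block binding of the rhodamine activity-based probe so polarization drops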
Target sequence (Q13093 whole entry, looked up): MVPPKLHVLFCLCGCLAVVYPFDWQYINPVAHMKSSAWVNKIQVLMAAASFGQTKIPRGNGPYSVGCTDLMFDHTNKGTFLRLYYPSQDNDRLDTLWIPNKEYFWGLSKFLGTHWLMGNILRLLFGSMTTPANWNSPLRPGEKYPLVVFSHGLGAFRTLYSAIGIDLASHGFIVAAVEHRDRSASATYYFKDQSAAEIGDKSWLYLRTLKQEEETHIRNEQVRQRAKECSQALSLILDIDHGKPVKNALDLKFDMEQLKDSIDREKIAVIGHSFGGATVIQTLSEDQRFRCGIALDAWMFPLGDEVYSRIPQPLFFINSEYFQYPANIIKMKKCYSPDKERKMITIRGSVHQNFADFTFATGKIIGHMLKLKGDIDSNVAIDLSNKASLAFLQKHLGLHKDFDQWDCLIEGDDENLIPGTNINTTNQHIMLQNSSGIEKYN
PAFAH2 FP inh = PAFAH2 enzyme inhibitors, primary screen, biochemical, fluorescence polarization, human. Platelet-activating factor acetylhydrolase 2, cytoplasmic (Homo sapiens), Q99487. recombinant PAFAH2, FP-rhodamine activity probe. inhibition, % at 3.39 µM. 340,000 compounds, 0.99% hits;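 active = inhibition above the mean over all tested compounds plus 3 SD, cut at about 30% in these data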;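 also: inhibitors block probe labeling of enzyme so polarization drops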
VIM-2 inh = VIM-2 metallo-beta-lactamase inhibitors, primary screen, biochemical, epi-absorbance readout, Pseudomonas aeruginosa enzyme; purified VIM-2, nitrocefin hydrolysis, epi-absorbance fluorescence; inhibition, % at 5.6 µM; 290,000 compounds, 0.89% hits; AID 1527, 2009;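 active = inhibition above the mean of all tested compounds plus 3 SD, cutoff set per screening run, cut at about 7.5% in these data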;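 also: red hydrolysis product quenches plate fluorescence so inhibitors raise well fluorescence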
PAFAH1B3 inh = PAFAH1B3 enzyme inhibitors, primary screen, biochemical, fluorescence polarization, human; Platelet-activating factor acetylhydrolase IB subunit alpha1 (Homo sapiens), Q15102; recombinant PAFAH1B3, FP-rhodamine probe; inhibition, % at 3.39 µM; 340,000 compounds, 0.28% hits; AID 492972, 2010;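 active = inhibition above the screen-wide average of all tested compounds plus 3 SD, cut at about 25% in these data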
Target sequence (Q15102 whole entry, looked up): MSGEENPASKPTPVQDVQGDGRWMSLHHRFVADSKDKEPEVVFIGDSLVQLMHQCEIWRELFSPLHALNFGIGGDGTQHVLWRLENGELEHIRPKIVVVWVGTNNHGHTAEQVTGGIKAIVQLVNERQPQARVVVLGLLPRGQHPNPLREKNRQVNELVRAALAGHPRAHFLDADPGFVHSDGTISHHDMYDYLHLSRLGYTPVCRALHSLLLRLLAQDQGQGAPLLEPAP
PAFAH1B2 inh = PAFAH1B2 enzyme inhibitors, primary screen, biochemical, fluorescence polarization, human. Platelet-activating factor acetylhydrolase IB subunit alpha2 (Homo sapiens), P68402. recombinant PAFAH1B2, FP-rhodamine activity probe. 340,000 compounds, 1.2% hits. AID 492953, 2010. inhibition, % at 3.39 µM;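 active = inhibition above the mean of all tested compounds plus 3 SD, cut at about 24% in these data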
A number is an active result; 0 = inactive; - = no result shown. Compounds with a hit are over-represented: about 3.6% of the library has one in this group of screens.

SMILES | IMP-1 inh | pPAFAH inh | PAFAH2 FP inh | VIM-2 inh | PAFAH1B3 inh | PAFAH1B2 inh
CC(C)c1ccc(/C=C2\Oc3c(ccc(O)c3CN3CCN(C)CC3)C2=O)cc1 | 0 | 0 | 76 | 0 | 0 | 25
O=c1[nH]cc(N=Cc2cc([N+](=O)[O-])ccc2O)c(=O)[nH]1 | 0 | 0 | - | 0 | - | -
O=C(Oc1ccc2c(-c3ccccc3)cc(=O)oc2c1)C1CCCCC1 | 0 | 31 | 0 | 0 | 0 | 0
Cc1ccc(C(=O)OCC(=O)c2ccc(CC(=O)N3CCOCC3)s2)cc1C | - | 27.1 | 0 | - | 0 | 0
Cc1ccc(S(=O)(=O)N(C)C)cc1NC(=O)COC(=O)CSc1ccccc1 | - | 28.2 | 0 | - | 0 | 0
COc1cccc(C(=O)Nc2cccc(C(=O)NC3=NN(c4c(Cl)cc(Cl)cc4Cl)C(=O)C3)c2)c1 | 0 | 30 | 0 | 0 | 0 | 0
Cc1cc(C)cc(NC(=O)COc2coc(CN3CCc4ccccc4C3)cc2=O)c1 | - | 0 | 0 | - | 0 | 0
O=c1c(Cl)c(O)c2cccc3c4ccccc4n1c23 | 0 | 0 | 0 | 9.4 | 0 | 0
C[C@@H](NC(=O)C1(c2ccccc2)CCN(C(=O)OC(C)(C)C)CC1)C(=O)N[C@@H](C(=O)O)c1ccccc1 | 0 | 0 | 0 | 0 | 0 | 0
COc1ccc(N2CCN(C(=O)c3ccc(N(C)S(=O)(=O)c4ccc(C)cc4)cc3)CC2)cc1 | 0 | 0 | 0 | 0 | 0 | 0
COc1cc2c(cc1OC)C(C)N(C(=O)C1=NN(c3cccc(C)c3)C(=O)CC1)CC2 (configuration not stated) | 0 | 0 | 0 | 0 | 0 | 0
COc1ccc(Oc2nc(C(F)(F)F)nc3ccccc23)cc1 | 0 | 0 | 0 | 0 | 0 | 0
COc1ccccc1C(C)Nc1nc(-c2cccnc2)nc2ccccc12 (configuration not stated) | 0 | 0 | 0 | 0 | 0 | 0
O=C(O)c1ccc(NS(=O)(=O)c2ccc(Cl)c(C(=O)Nc3ccccc3[N+](=O)[O-])c2)cc1 | 0 | 0 | 0 | 0 | 0 | 0
Cn1nc(/C=C/c2ccccc2)ccc1=O | 0 | 0 | 0 | 0 | 0 | 0
O=C(O)c1ccc(NC2=C/C(=N/S(=O)(=O)c3ccccc3)c3ccccc3C2=O)cc1 | 0 | - | 47.9 | 0 | 63.4 | 30.3
N#Cc1ccccc1OCC(=O)Nc1ccc(S(=O)(=O)N2CCOCC2)cc1 | - | 0 | 0 | - | 0 | 0
CC1(c2ccc(Cl)cc2)NC(=S)N2C1NC(=S)N2c1ccccc1 (configuration not stated) | 0 | 0 | 0 | 0 | 0 | 35.0
CCOc1ccc(S(=O)(=O)N=C(c2ccccc2)N2CCOCC2)cc1 | - | 0 | 0 | - | 0 | 0
CC(OC(=O)c1ccc(O)cc1)C(=O)Nc1cc(C(F)(F)F)ccc1Cl (configuration not stated) | 0 | 0 | 0 | 0 | 0 | 0
Cc1nnc(SCc2ccccc2)[nH]c1=O | 0 | 34 | 0 | 0 | 0 | 0
Cc1ccc(-n2nc3c(=O)n(CCCC(=O)NCCN4CCN(C)CC4)nc(C)c3c2C)cc1 | 4.9 | 0 | 0 | 0 | 0 | 0
Cc1ccccc1NS(=O)(=O)c1ccc2oc(=O)ccc2c1 | 0 | 0 | 0 | 0 | 0 | 0
CCc1ccc2nc(SCC(=O)N3CC(=O)Nc4ccccc43)c(C#N)cc2c1 | 0 | 0 | 0 | 0 | 0 | 0
COc1ccc(C(CNC(=O)c2cccc(S(=O)(=O)N(C)c3ccccc3)c2)N2CCCC2)cc1 (configuration not stated) | - | 0 | 0 | - | 0 | 0
SMILES | IMP-1 inh | pPAFAH inh | PAFAH2 FP inh | VIM-2 inh | PAFAH1B3 inh | PAFAH1B2 inh
O=c1oc2ccccc2cc1-c1csc(NN=C2CCCC2)n1 | 0 | 0 | 0 | 0 | 0 | 0
O=C(OCC(=O)N1CCc2ccccc21)c1ccccc1[N+](=O)[O-] | - | 0 | 0 | - | 0 | 0
CC(=O)Nc1ccc(Nc2c3c4c(cccc4n(C)c2=O)C(=O)c2ccccc2-3)cc1 | 0 | 33 | 0 | 0 | 0 | 0
Cc1ccc(-c2csc(Cc3nc(-c4ccc5c(c4)CCC(=O)N5)cs3)n2)cc1 | 0 | 26 | 0 | 0 | 0 | 0
COc1ccc(-c2ccc(-c3nc4c(c(=O)[nH]c(=O)n4Cc4ccccc4)n3C)o2)c([N+](=O)[O-])c1 | 0 | 0 | 0 | 0 | 0 | 0
Nc1cn(C2OC(CO)C(O)C2O)c(=O)[nH]c1=O (configuration not stated) | 6.3 | - | 0 | 0 | 0 | 0
C#CCOCCOCCOCCNc1nc(N2CCN(C(=O)[C@H](Cc3ccc(O)cc3)n3cc([C@@H](N)CC(C)C)nn3)CC2)nc(N2CCN(C(=O)[C@H](Cc3ccc(O)cc3)n3cc([C@@H](N)CC(C)C)nn3)CC2)n1 | 12.9 | 0 | - | 0 | - | -
Cc1ccc(C(=O)N/N=C/c2ccc(-c3ccc(Br)cc3[N+](=O)[O-])o2)o1 | 0 | 26 | 0 | 0 | 0 | 0
Cc1c(C)c2ccc(O)c(CN3CCCC3)c2oc1=O | 0 | 0 | 0 | 0 | 0 | 0
CSc1cccc(CNC(=O)C2CCC(=O)N(CC3CCCCC3)C2)c1 (configuration not stated) | 0 | 0 | 0 | 0 | 0 | 0
CCN1C(=O)c2cccc3c(S(=O)(=O)Nc4ccccc4)ccc1c23 | 0 | 25.4 | 0 | 0 | 0 | 0
CCOC(=O)Cc1nnc(NC(=O)C(CC)Sc2nnc3c4ccccc4n(C)c3n2)s1 (configuration not stated) | 0 | 0 | 0 | 9.3 | 0 | 0
Cc1nc2ccccn2c1-c1csc(Nc2cccc(O)c2)n1 | 0 | - | 0 | 10.7 | 0 | 0
O=C(CSc1nc2ccccc2n1-c1ccccc1)NCC1CCCO1 (configuration not stated) | 0 | 28 | 0 | 0 | 0 | 0
S=c1[nH]nc(-c2ccco2)n1-c1ccc(Cl)cc1 | 0 | 0 | 0 | 0 | 0 | 0
CC(=O)Nc1ccc(NC(=O)COC(=O)CCCc2c[nH]c3ccccc23)cc1 | - | 0 | 0 | - | 0 | 0
O=C(O)c1cccc(COc2ccc3c(c2)CCC3)c1 | 0 | 0 | 0 | 0 | 0 | 48
Cc1ccc(-n2nc3c(=O)n(CC(=O)NC(C)CCc4ccccc4)nc(C)c3c2C)cc1 (configuration not stated) | 0 | 0 | 0 | 0 | 0 | 0
Cc1nnc(NC(=O)c2cc(-c3ccncc3)nc3c(C)cccc23)s1 | 0 | 0 | 0 | 0 | 0 | 0
COc1cc(/C=N/NC(=O)c2cc(C34CC5CC(CC(C5)C3)C4)[nH]n2)ccc1O | 0 | 0 | 0 | 0 | 0 | 30.4
Cc1cc(Br)ccc1NC(=O)CN(C)C(=O)Cn1c(=O)cnc2ccccc21 | 0 | 0 | 0 | 0 | 0 | 0
CC[C@@]1(C(=O)OC)N[C@H](CN(C)S(=O)(=O)c2ccc(C(C)(C)C)cc2)[C@@H]2C(=O)N(C)C(=O)[C@@H]21 | - | 0 | 0 | - | 0 | 0

Bioassay records deposited in PubChem BioAssay by The Scripps Research Institute Molecular Screening Center.
